Measurements of several laboratories.
Each line is one published result; the experiments were not run side by side.
Target: Megakaryocyte-associated tyrosine-protein kinase (MATK, Homo sapiens, UniProt P42679)
Residues used in one study (P42679 1-507): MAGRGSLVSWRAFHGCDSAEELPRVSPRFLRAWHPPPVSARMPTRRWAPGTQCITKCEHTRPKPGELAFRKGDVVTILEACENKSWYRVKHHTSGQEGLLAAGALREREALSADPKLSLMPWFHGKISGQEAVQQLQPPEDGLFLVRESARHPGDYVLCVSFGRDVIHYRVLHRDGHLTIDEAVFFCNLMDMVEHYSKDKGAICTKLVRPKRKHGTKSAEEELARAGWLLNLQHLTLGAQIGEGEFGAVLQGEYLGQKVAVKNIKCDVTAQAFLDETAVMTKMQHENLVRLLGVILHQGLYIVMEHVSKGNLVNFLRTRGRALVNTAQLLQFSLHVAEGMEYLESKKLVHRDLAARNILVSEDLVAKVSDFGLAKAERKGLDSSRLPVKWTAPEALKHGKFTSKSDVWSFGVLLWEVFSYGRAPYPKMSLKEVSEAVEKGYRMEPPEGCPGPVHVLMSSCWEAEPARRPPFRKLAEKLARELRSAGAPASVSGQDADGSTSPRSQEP

For `Cc1cnc(Nc2ccc(C(=O)N3CCC(N4CCCC4)CC3)cc2)nc1-c1cc2ccccc2s1`, the remaining binding was 30% (binding, competition with immobilised ligand; 1 µM).
For `COc1ncc2cc3ccccc3nc2c1C#N`, the remaining binding was 100% (cell-free assay, competition with immobilised ligand; 5 µM).
`Nc1ncc2c(n1)-c1c([nH]c3ccc(C#CC4CC4)cc13)CCCC2` gave a remaining binding of 100% (binding, competition with immobilised ligand; 1 µM).
`c1cnn2ncc(-c3ccnc(N4CCC45COC5)n3)c2c1` gave a remaining binding of 87% (binding; 1 µM).
For `CO[C@@H](C)c1c(Nc2ccc([C@@H](N(C)C(=O)C3CCS(=O)(=O)CC3)C(F)(F)F)cc2)cnc2cc(Cl)nn12`, the remaining binding was 98% (cell-free assay, competition with immobilised ligand; 1 µM).
The remaining binding of `c1cncc(-c2cccc(Nc3nccc(NC4CCCCC4)n3)c2)c1` is reported as 71% (binding, competition with immobilised ligand; 10 µM).
With `Cc1cc(NC(=O)c2cccc(S(F)(F)(F)(F)F)c2)cc(-n2ccn3nc(-c4cccnc4)cc23)c1` the remaining binding was 100% (cell-free assay, competition with immobilised ligand; 1 µM).
`O=C(Nc1c[nH]nc1C(=O)NC1CCNCC1)c1cc(F)cc(F)c1` has a remaining binding of 84% (binding, competition with immobilised ligand; 1 µM).
For `O=C(c1ccc(Nc2nccc(-c3cc4ccccc4s3)n2)cc1)N1CCC(N2CCCC2)CC1`, the remaining binding was 67% (binding, competition with immobilised ligand; 1 µM).
`CN(CCCC(F)(F)F)c1nccc(-c2cnn3ncccc23)n1` has a remaining binding of 72% (binding; 1 µM).
For `C[C@@H](c1cccc(C#N)c1)n1cc(Cl)cc(C(N)=O)c1=N`, the remaining binding was 100% (cell-free assay, competition with immobilised ligand; 1 µM).
The remaining binding of `N[C@H]1CCN(c2nccc(-c3cnn4ncccc34)n2)C1` is reported as 100% (binding; 1 µM).
`CNC(=O)[C@@H]1CC[C@@H](n2c(-c3ccc4cnccc4c3)nc3ccc(C(=O)NCc4cccc(C(N)=O)c4)cc32)C1` gave a remaining binding of 100% (binding, competition with immobilised ligand; 1 µM).
With `NS(=O)(=O)c1cc(NC(=O)Cc2ccccc2)ccc1Oc1cccc(Cl)c1` the remaining binding was 68% (cell-free assay, competition with immobilised ligand; 1 µM).
With `CN(C)c1ncc(F)c(-c2cnn3ncccc23)n1` the remaining binding was 79% (binding; 1 µM).
`O=C(NCCCN1CCOCC1)c1ccc(Nc2ncc(Cl)c(-c3ccc(Cl)s3)n2)cc1` gave a remaining binding of 48% (binding, competition with immobilised ligand; 1 µM).
With `CCCOc1ccc([C@@H]2[C@@H](C(=O)O)[C@H](c3ccc4c(c3)OCO4)CN2CC(=O)Nc2c(CC)cccc2CC)cc1` the remaining binding was 90% (cell-free assay, competition with immobilised ligand; 1 µM).
With `CN(c1nccc(-c2cnn3ncccc23)n1)C1CC1` the remaining binding was 100% (binding; 1 µM).
With `O=C(Nc1cnc(Oc2ccc(F)cc2)nc1)N1CCc2ncccc2[C@@H]1c1ccc(F)cc1` the remaining binding was 80% (cell-free assay, competition with immobilised ligand; 1 µM).
`CN(C)c1nccc(-c2cnc3ncccn23)n1` gave a remaining binding of 50% (binding; 1 µM).
